SMILES strings stand for the structures.

Common to all, as to assay type: functional
Assay [1] deals with Mus musculus. Kind of assay: Activity was evaluated in C57BL/10 mice by Morris water Maze test and mean latency for TRH was reported at 0.001 mg/Kg i.p. dosage. In short, it runs like this:
(§1)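 Male C57BL/10 mice (17–21 g, housed 10 per group, food and water ad libitum). Drug in saline or 5% acacia, 10 mL/kg, given ip 30 min before the first of four trials to find a hidden submerged platform. Score was each mouse's mean total latency over the four trials; group mean ± SEM. Vehicle group included. Analysis: one-way ANOVA, then Dunnett t-test versus vehicle, p < 0.05.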

The test system of assay [2] is Mus musculus. In words: Activity was evaluated in C57BL/10 mice by Morris water Maze test and mean latency for TRH was reported at 0.01 mg/Kg i.p. dosage. Put shortly: as §1
Assay [3] relates to Mus musculus. In words: Activity was evaluated in C57BL/10 mice by Morris water Maze test and mean latency for TRH was reported at 0.1 mg/Kg i.p. dosage. Put shortly:
as §1

The subject of assay [4] is Mus musculus. In words: Activity was evaluated in C57BL/10 mice by Morris water Maze test and mean latency for TRH was reported at 1.0 mg/Kg i.p. dosage. Put shortly:
as §1

For assay [5], the system named is Mus musculus. Kind of assay: Activity was evaluated in C57BL/10 mice by Morris water Maze test and mean latency for TRH was reported at 0.01 mg/Kg p.o. dosage. In short, it runs like this: (§2)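 Spatial water-maze task in male C57BL/10 mice (17–21 g, group-housed, ad libitum food and water). Oral dosing (saline or 5% acacia vehicle, 10 mL/kg) 30 min before four trials locating a submerged platform. Latency recorded per trial; the mean total over the four trials was the animal's score, reported as mean ± SEM. Vehicle controls included. Groups compared with vehicle by one-way ANOVA and Dunnett t-test (p < 0.05).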

Assay [6] has as its system Mus musculus. In words: Activity was evaluated in C57BL/10 mice by Morris water Maze test and mean latency for TRH was reported at 0.03 mg/Kg p.o. dosage. In short, it runs like this:
as §2

Assay [7] relates to Mus musculus. In words: Activity was evaluated in C57BL/10 mice by Morris water Maze test and mean latency for TRH was reported at 0.1 mg/Kg p.o. dosage. Put shortly: as §2
Assay [8] concerns Mus musculus. In words: Activity was evaluated in C57BL/10 mice by Morris water Maze test and mean latency for TRH was reported at 0.3 mg/Kg p.o. dosage. Put shortly: as §2
The subject of assay [9] is Mus musculus. Kind of assay: Activity was evaluated in C57BL/10 mice by Morris water Maze test and mean latency for TRH was reported at 0.003 mg/Kg p.o. dosage. In short, it runs like this:
as §2

The subject of assay [10] is Mus musculus. In words: Activity was evaluated in C57BL/10 mice by Morris water Maze test and mean latency for TRH was reported at 0.03 mg/Kg i.p. dosage. In short, it runs like this:
as §1

The test system of assay [11] is Mus musculus. In words: Activity was evaluated in C57BL/10 mice by Morris water Maze test and mean latency for TRH was reported at 0.003 mg/Kg i.p. dosage. Put shortly:
as §1

Assay [12] deals with Mus musculus. In words: Activity was evaluated in C57BL/10 mice by Morris water Maze test and mean latency for TRH was reported at 0.3 mg/Kg i.p. dosage. Put shortly:
as §1

Assay [13] deals with Mus musculus. Kind of assay: Activity was evaluated in C57BL/10 mice by Morris water Maze test and mean latency for TRH was reported at 0.00003 mg/Kg p.o. dosage. In short, it runs like this: as §2
Assay [14] has as its system Mus musculus. Kind of assay: Activity was evaluated in C57BL/10 mice by Morris water Maze test and mean latency for TRH was reported at 3 mg/Kg i.p. dosage. In short, it runs like this: as §1
Assay [15] relates to Mus musculus. In words: Activity was evaluated in C57BL/10 mice by Morris water Maze test and mean latency for TRH was reported at 0.00003 mg/Kg i.p. dosage. Put shortly: as §1
The test system of assay [16] is Mus musculus. Kind of assay: Activity was evaluated in C57BL/10 mice by Morris water Maze test and mean latency for TRH was reported at 0.0003 mg/Kg p.o. dosage. Put shortly:
as §2

Assay [17] concerns Mus musculus. In words: Activity was evaluated in C57BL/10 mice by Morris water Maze test and mean latency for TRH was reported at 0.0003 mg/Kg i.p. dosage. In short, it runs like this:
as §1

Assay [18] relates to Mus musculus. In words: Activity was evaluated in C57BL/10 mice by Morris water Maze test and mean latency for TRH was reported at 3 mg/Kg p.o. dosage. In short, it runs like this: as §2
Assay [19] has as its system Mus musculus. Kind of assay: Activity was evaluated in C57BL/10 mice by Morris water Maze test and mean latency for TRH was reported at 10.0 mg/Kg i.p. dosage. Put shortly: as §1
For assay [20], the system named is Mus musculus. In words: Activity was evaluated in C57BL/10 mice by Morris water Maze test and mean latency for TRH was reported at 3.0 mg/Kg i.p. dosage. In short, it runs like this: as §1

As to `NC(=O)C[C@@H]1C[C@H](Cc2c[nH]cn2)C[C@H](C[C@@H]2CCC(=O)N2)C1`, the Mean latency in the assay with Mus musculus [1] amounted to 47.62 s; in the assay with Mus musculus [2], 38.72 s; with Mus musculus [3], 45.06 s; in the assay with Mus musculus [4] it was 25.23 s.

Take `NC(=O)C[C@@H]1C[C@@H](Cc2c[nH]cn2)C[C@H](C[C@@H]2CCC(=O)N2)C1`: the results for the Mean latency with Mus musculus [2], with Mus musculus [3] and in the assay on Mus musculus [4] were 57.12 s, 46.09 s and 24.19 s, respectively.

Take `C[C@H]1C[C@@H](CC(N)=O)C[C@@H](C[C@@H]2CCC(=O)N2Cc2ccccc2)C1`: the Mean latency in the assay on Mus musculus [5] is given as 35.88 s; with Mus musculus [6], 32.87 s; in the assay on Mus musculus [7] it was 24.55 s; in the assay on Mus musculus [1], 47.48 s; in the assay with Mus musculus [8], 46.53 s; in the assay with Mus musculus [2], 22.15 s. The Mean latency is 26.87 s in the assay on Mus musculus [3], 42.2 s with Mus musculus [9], 26.49 s with Mus musculus [10] and 36.26 s with Mus musculus [11].

For `C[C@H]1C[C@@H](CC(N)=O)C[C@@H](C[C@@H]2CCC(=O)N2)C1`, the Mean latency in the assay with Mus musculus [2] came out at 42.77 s; in the assay with Mus musculus [3], 30.08 s; in the assay on Mus musculus [12], 43.13 s; in the assay with Mus musculus [10], 37.86 s.

With `NC(=O)C[C@@H]1C[C@H](Cc2c[nH]cn2)C[C@H](C[C@@H]2CCC(=O)N2Cc2ccccc2)C1`, the Mean latency was found to be 46.67 s in the assay on Mus musculus [13]; 21.1 s in the assay on Mus musculus [6]; 31.62 s in the assay on Mus musculus [14]; 62.15 s in the assay on Mus musculus [15]; 17.62 s with Mus musculus [12]; 35.23 s in the assay with Mus musculus [9]. The Mean latency with Mus musculus [10] is 15.65 s; with Mus musculus [16], 30.9 s; with Mus musculus [17], 33.29 s; with Mus musculus [11], 22.24 s.

In the case of `NC(=O)C[C@@H]1C[C@@H](Cc2c[nH]cn2)C[C@H](C[C@@H]2CCC(=O)N2Cc2ccccc2)C1`, the Mean latency in the assay on Mus musculus [13] was 51.7 s; with Mus musculus [6], 28.87 s; in the assay with Mus musculus [8], 27.59 s; in the assay with Mus musculus [9], 37.01 s; in the assay with Mus musculus [16], 42.81 s; in the assay with Mus musculus [18] it was 43.72 s.

With `NC(=O)[C@@H]1CCCN1C(=O)[C@H](Cc1c[nH]cn1)NC(=O)[C@@H]1CCC(=O)N1` [PROTIRELIN], the Mean latency is on record as 46 s in the assay on Mus musculus [19]; 33.57 s in the assay with Mus musculus [20]; 50.59 s in the assay with Mus musculus [1]; 37.97 s in the assay on Mus musculus [2]; 25.76 s in the assay on Mus musculus [3]; 20.85 s in the assay on Mus musculus [12]. Moreover, the results for the Mean latency with Mus musculus [10], in the assay with Mus musculus [4] and with Mus musculus [11] were 32.69 s, 28.87 s and 43.08 s, respectively.

Source of the values: ChEMBL document CHEMBL1128483, “Peptide mimetics of thyrotropin-releasing hormone based on a cyclohexane framework: design, synthesis, and cognition-enhancing properties” (1995).
